Compounds with a hit are over-represented: about 2.3% of the library has one in this group of screens.
pPAFAH FP inh – pPAFAH enzyme inhibitors, primary screen, biochemical, fluorescence polarization, human. inhibition, % at 3.39 µM. recombinant pPAFAH, FP-rhodamine probe fluorescence polarization. actives 1.5% (n = 330,000). Platelet-activating factor acetylhydrolase (Homo sapiens), Q13093;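 active = inhibition above the mean inhibition across the screen plus 3 SD, cut at about 25% in these data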;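 note: inhibitors block binding of the rhodamine activity-based probe so polarization drops; 0% = enzyme with DMSO and 100% = wells lacking pPAFAH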
TCR CD3 inh – inhibitors of human TCR-CD3 interaction, primary screen, biochemical, fluorescence, TAMRA-labeled TCR probe; T-cell receptor (TCR); inhibition, % at 9.4 µM; actives 0.37% (n = 360,000); in the data active = inhibition above about 19%;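 note: recombinant mutant TCR 2C K166C tagged with TAMRA read by polarization; 0% = receptor in buffer alone and 100% = receptor with positive control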
mABHD4 FP – ABHD4 inhibitors, primary screen, biochemical, fluorescence polarization, mouse. AID 720543, 2013. actives 0.54% (n = 370,000). inhibition, % at 8.92 µM. purified mABHD4, FP-Rh probe fluorescence polarization. (Lyso)-N-acylphosphatidylethanolamine lipase (Mus musculus), Q8VD66;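 active = inhibition exceeding the mean over every tested compound plus 3 SD, cut at about 30% in these data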;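 note: 0% = plate median of compound wells and 100% = S159A mutant with DMSO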
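Material: mouse ABHD4 enzyme, wild type; Benchmarks: S159A mutant high control, sample median low control; Buffer or medium: HEPES pH 7.0, NaCl, Pluronic buffer; Signal: fluorescence polarization; Read-out: percent inhibition of probe binding, normalized to plate controls; Timing: pre-incubation 45 min, probe exposure 60 min, at 25 °C; Dosing: 8.92 µM, single dose.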
HTRA1 inhibitor – HTRA1 serine protease inhibitors, primary screen, biochemical, fluorescence polarization, HTS. inhibition, % at 5.96 µM. recombinant HTRA1, FP-rhodamine activity-based probe. actives 0.5% (n = 340,000); in the data active = inhibition above about 36%;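 note: 0% = enzyme with DMSO and 100% = wells lacking enzyme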
Target sequence (Q92743 whole entry, looked up): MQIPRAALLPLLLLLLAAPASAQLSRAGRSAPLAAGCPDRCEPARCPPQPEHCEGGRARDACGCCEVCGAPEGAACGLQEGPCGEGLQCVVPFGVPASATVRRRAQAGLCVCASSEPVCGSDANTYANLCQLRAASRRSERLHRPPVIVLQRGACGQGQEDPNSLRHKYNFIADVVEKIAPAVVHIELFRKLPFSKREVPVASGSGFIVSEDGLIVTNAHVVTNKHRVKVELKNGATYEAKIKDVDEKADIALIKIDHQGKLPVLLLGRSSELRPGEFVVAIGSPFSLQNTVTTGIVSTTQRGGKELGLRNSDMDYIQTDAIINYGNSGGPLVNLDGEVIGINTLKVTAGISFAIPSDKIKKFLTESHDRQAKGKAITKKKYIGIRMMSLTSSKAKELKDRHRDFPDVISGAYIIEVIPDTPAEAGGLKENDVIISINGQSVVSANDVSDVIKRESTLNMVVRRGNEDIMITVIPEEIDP
SIAE primary – human SIAE inhibitors, primary screen, biochemical, fluorescence polarization, FP-Rh probe, 1536-well HTS; SIAE FP-Rh probe binding; inhibition, % at 9.66 µM; actives 0.69% (n = 370,000);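 active = inhibition above a cutoff: mean of compounds within the control limits plus 3 SD of those, cut at about 17% in these data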;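 note: 0% = plate median of compound wells and 100% = probe without SIAE protein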
An asterisk follows results filed as active; . = no result given.

SMILES	pPAFAH FP inh	TCR CD3 inh	mABHD4 FP	HTRA1 inhibitor	SIAE primary
O=C(O)c1cccc(NS(=O)(=O)c2ccc(-c3ccc(S(=O)(=O)Nc4cccc(C(=O)O)c4)cc3)cc2)c1	-2	8	10	-12	-8
CS(=O)(=O)N1Cc2cc(C(=O)NCC3CC3)nc(-c3cccc(-c4cccnc4)c3)c2[C@H]1CCO	.	-7	-3	.	-2
COC(=O)C1=C(CSc2nc3c(cc2C#N)CN(C)CC3)OC(N)=C(C#N)C1c1ccccc1F (stereo not drawn)	28*	.	.	17	.
Cc1cccc(C)c1NC(=O)CN1C(=O)S/C(=C\c2cccn2-c2cccc(C(=O)O)c2)C1=O	2	-6	8	-11	9
O=C(C1CC1)N1CCC(C(O)(c2ccccc2)c2ccccc2)CC1	6	-1	1	-1	-2
Cc1ccc(NS(=O)(=O)c2ccc3[nH]c(=O)sc3c2)cc1	29*	3	-9	-7	-8
COc1cccc(CN2CCNC(=O)C2CC(=O)NCc2cn3cccc(C)c3n2)c1OC (stereo not drawn)	-7	6	-1	0	0
CCN(C(=S)Nc1cccnc1)c1ccccc1	4	-2	-16	1	-7
O=C(O)c1cccc(NC(CNS(=O)(=O)c2ccc(Cl)cc2)c2ccccc2)c1 (stereo not drawn)	26*	-7	2	-19	-5
O=[N+]([O-])c1cc(S(=O)(=O)Nc2ccccc2)ccc1N1CCN(c2ccc(O)cc2)CC1	30*	2	9	2	7
CC1(OC(=O)C2CCCC2)C(=O)C=C2C=C(c3ccsc3)N(Cc3ccco3)C=C2C1=O (stereo not drawn)	31*	.	.	25	.
O=C(Nc1ccc(F)cc1)OCc1cn(Cc2ccc(C(F)(F)F)cc2)nn1	.	.	-11	.	0
COc1ccccc1N(C(=O)CCl)c1cn(C(C)=O)c2ccccc12	-3	-2	2	-8	2
O=C(CSc1nnc(CN2CCOCC2)n1-c1ccc(Cl)cc1)N1CCc2ccccc21	4	7	-3	-2	3
COc1ccc2[nH]c3c(N4CCc5ccccc5C4)ncnc3c2c1	33*	5	36*	-5	17
CN1c2ccccc2C2(C)CCCC3=Cc4cccc([N+](=O)[O-])c4OC312 (stereo not drawn)	1	9	-4	-2	11
CC(C)c1ccc(S(=O)(=O)N2CCN(C(=O)n3ccnc3)CC2)cc1	30*	-4	12	1	-4
CN1CC=C(c2ccccc2)N(c2ccccc2)C1=O	.	.	-1	.	12
O=C1NC[C@H](CCCCN2C[C@H](Cc3ccccc3)N(Cc3ccccc3)C(=O)C2=O)N(CCc2ccccc2)C1=O	.	-11	3	.	5
C[C@H]1[C@H](NC(=O)c2ccc(C(C)(C)C)cc2)CC[C@@]23CCCN2C(=O)CCC[C@@H]13	.	.	-1	.	14
CCN(CC)C(=O)[C@H]1C[C@H](CC(=O)NC/C=C(\C)CCC=C(C)C)C(=O)N2CCc3c([nH]c4cc(-c5ccco5)ccc34)[C@]12C	33*	0	5	-13	6
O=C(/C=C/c1ccco1)N(c1ccccn1)c1ccccn1	33*	11	15	7	10
CCOc1cccc(NC(=O)CSc2sc3c(O)cc(=O)[nH]c3c2C#N)c1	16	10	-4	-46	-27
CN(Cc1ccccc1)Cc1c(O)ccc2ccccc12	6	9	9	1	5
COc1ccc(NC(=O)CCCN2C(=O)/C(=C\c3ccco3)SC2=S)cc1	14	-10	2	-4	-1
SMILES	pPAFAH FP inh	TCR CD3 inh	mABHD4 FP	HTRA1 inhibitor	SIAE primary
COc1ccc(NC(=O)Nc2ccc3c(c2)C(=O)N([C@H](C)CO)C[C@H](C)[C@@H](CN(C)Cc2ccc(Cl)c(Cl)c2)OCCCC[C@@H](C)O3)cc1	.	-9	12	-22	21*
CN(Cc1ccccc1)C(=O)COc1cc(=O)n(C)c2ccccc12	32*	-7	0	6	-5
CCCCN(C(=O)c1cccc(-n2cccc2)c1)c1c(N)n(Cc2ccccc2)c(=O)[nH]c1=O	33*	10	-2	-11	-9
CCOC(=O)c1cnc2ccc(C)cc2c1Sc1ccccc1	13	2	-6	-15	5
COC(=O)[C@]12CCCCC=C1N(Cc1ccccc1)C(=O)[C@H](CC(=O)NCCC(C)C)C2	.	-4	6	.	-4
CCNc1nc(Oc2ccc(OC)cc2)cc(C(F)(F)F)n1	33*	-6	-9	-7	-6
CC(C)(C)OC(=O)NCc1cc(F)ccc1/C=C/S(=O)(=O)NC1CCCC1	.	.	-11	.	0
Cc1ccc(CN2CCCCC(NC(=O)Nc3ccccc3-c3ccccc3)C2=O)cc1 (stereo not drawn)	.	.	-8	.	4
C#CCn1c2ccccc2c(=O)n1CCOc1ccccc1OC	.	-1	2	.	4
COc1cccc(-c2noc(-c3cccnc3)n2)c1	4	-6	-1	0	-3
O=C(COC(=O)CCNS(=O)(=O)c1ccc(Cl)cc1)NCc1ccco1	27*	2	2	1	7
COc1ccc(CCNC(=O)c2cc3c(C)nn(-c4ccccc4)c3s2)cc1OC	.	.	-40	.	-34
CCCCn1c(SCC(=O)c2ccccc2)nc2ccsc2c1=O	0	5	-5	-8	3
O=C(NCCCc1ccccc1)C1CCN(c2nc(-c3ccc(Br)cc3)cs2)CC1	.	.	-3	.	-2
CCC(CC)C(=O)Nc1cccc(C(=O)Nc2ccc(S(N)(=O)=O)cc2)c1	2	4	-9	-2	-11
COc1cc(C(=O)NC2CCCCN(C(C)C)C2=O)cc(OC)c1OC (stereo not drawn)	.	.	3	.	-9
COC/C=C/C1=CC2=CC(=O)C(C)(OC(=O)c3cnc4ccccc4n3)C(=O)C2=CN1c1ccc(CO)cc1 (stereo not drawn)	39*	.	.	.	.
COC(=O)[C@]12C[C@H](CC(=O)NCc3cccc(C(F)(F)F)c3)C(=O)N(CCC3=CCCCC3)C1=C[C@H](C(C)C)O[C@@H]2C1CC1	.	.	-9	.	-4
NC1=NC(=Nc2cccc(S(N)(=O)=O)c2)c2ccccc21	3	2	4	7	-5
CC(=NN1CCN(Cc2ccccc2Cl)CC1)c1ccc(O)cc1	.	.	-6	.	-5
Oc1cc(Nc2cccnc2)cc2cccnc12	6	-4	2	6	7
CCCCc1cc(=O)oc2cc(C)c(CN3CCCC3)c(O)c12	30*	2	7	-12	-6
COc1cc(O)c(CC=C(C)C)c(O)c1C(=O)CCc1ccc(O)cc1	32*	-4	-40	-37	-22
COCCn1c(=O)[nH]c(=O)c2c1nc(-c1ccc(-c3ccc(Cl)cc3[N+](=O)[O-])o1)n2Cc1ccccc1	27*	5	16	17	8
C[C@@H]1CCN(C2CC2)S(=O)(=O)c2c(cccc2N2CCC[C@H]2C)O1	.	.	-2	.	3
CCN1CCc2c(sc(NC(=O)Nc3ccc(Cl)c(Cl)c3)c2C(N)=O)C1	33*	6	7	28	31*
COc1cccc(Nc2nc3ccccc3nc2NS(=O)(=O)c2cccs2)c1	32*	5	18	2	4
